{"data": "Experimental data pooled from the literature", "RPS6KA3 C-terminal kinase domain": "Ribosomal protein S6 kinase alpha-3, C-terminal kinase domain (RPS6KA3, Homo sapiens, UniProt P51812)", "RPS6KA3 N-terminal kinase domain": "Ribosomal protein S6 kinase alpha-3, N-terminal kinase domain (RPS6KA3, Homo sapiens, UniProt P51812)", "RPS6KA3": "Ribosomal protein S6 kinase alpha-3 (RPS6KA3, Homo sapiens, UniProt P51812)", "note": "Each line is one published result; the experiments were not run side by side."}
{"Structure (SMILES)": "Cc1cc(O)c(-c2ccc([C@@H](C)CN(C)C)cc2)c2c1[nH]c(=O)c1sccc12", "target": "RPS6KA3 C-terminal kinase domain", "test": "enzyme activity, inhibitor", "conditions": "0.1 µM", "endpoint": "inhibition", "result": "-17.5%"}
{"Structure (SMILES)": "CN1CCN(C(=O)c2ccc(NC(=O)Nc3ccc(N(C)c4ccnc(Nc5ccc(CS(C)(=O)=O)cc5)n4)cc3)cc2)CC1", "target": "RPS6KA3 C-terminal kinase domain", "test": "binding, competition with immobilised ligand", "conditions": "1 µM", "endpoint": "remaining binding", "result": "86%"}
{"Structure (SMILES)": "N#Cc1ccc(NC(=O)Nc2ccccc2)cc1", "target": "RPS6KA3 N-terminal kinase domain", "test": "cell-free assay, competition with immobilised ligand", "conditions": "25 µM", "endpoint": "remaining binding", "result": "90%"}
{"Structure (SMILES)": "CCCCC(=O)Nc1ccc(-c2ccc3ncn(CCC)c(=O)c3c2)cn1", "target": "RPS6KA3 C-terminal kinase domain", "test": "binding, competition with immobilised ligand", "conditions": "0.5 µM", "endpoint": "remaining binding", "result": "99%"}
{"Structure (SMILES)": "C#Cc1cc(-c2cc(Nc3nc(N[C@@H](C)c4ccc(F)cn4)ncc3Cl)n[nH]2)ccc1C=O", "target": "RPS6KA3", "test": "enzyme activity, inhibitor", "conditions": "0.2 µM", "endpoint": "inhibition", "result": "39.8%"}
{"Structure (SMILES)": "CC(C)S(=O)(=O)c1ccc2nccc(Nc3ccc4sc(C5CCCC5)nc4c3)c2c1", "target": "RPS6KA3", "test": "enzyme activity, inhibitor", "conditions": "1 µM", "endpoint": "activity vs control", "result": "113%"}
{"Structure (SMILES)": "COc1ccc2[nH]c3c4[nH]c5ccc(OC)cc5c4c4c(c3c2c1)C(=O)NC4=O", "target": "RPS6KA3 N-terminal kinase domain", "test": "binding, competition with immobilised ligand", "conditions": "1 µM", "endpoint": "remaining binding", "result": "21%"}
{"Structure (SMILES)": "COc1ccc2oc(-c3ccc4nc(N)oc4c3)c/c(=N\\c3ccccc3NC(=O)CCN)c2c1", "target": "RPS6KA3", "test": "binding", "conditions": "1 µM", "endpoint": "remaining binding", "result": "98%"}
